UHRF1 MBD2 ctr: UHRF1 methylated DNA binding inhibitors, primary screen, counter-screen for MBD2 inhibitor project, biochemical, TR-FRET, human UHRF1, single concentration; E3 ubiquitin-protein ligase UHRF1 (Homo sapiens), Q96T88; UHRF1 binding to methylated oligo; inhibition, % at 4.4 µM; actives 0.75% (n = 370,000); AID 687016, 2013; in the data active = inhibition above about 21%;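 note: UHRF1 SRA domain binding a hemimethylated CpG hairpin DNA probe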
LEDGF integ inh: blockers of LEDGF/p75-dependent integrase strand transfer – biochemical, TR-FRET, high throughput, primary screen. TR-FRET IN-LEDGF/p75 DNA integration, Eu/Cy5. HIV-1 integrase (with human LEDGF/p75). inhibition, % at 3.7 µM. actives 0.64% (n = 370,000). AID 743269, 2014;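 active = inhibition above the screen-wide mean plus 3 SD, cut at about 13% in these data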;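 note: signal is the Cy5 over europium emission ratio at 671 and 618 nm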
MBD2 inh: inhibitors of MBD2 binding to methylated DNA, primary screen, biochemical, TR-FRET, DNA-binding domain, human | Methyl-CpG-binding domain protein 2 (Homo sapiens), Q9UBB5 | actives 0.31% (n = 370,000) | MBD2 binding to methylated oligonucleotide | inhibition, % at 4.4 µM | AID 686964, 2013; in the data active = inhibition above about 13%
Target sequence (Q9UBB5 whole entry, looked up, the tested form may be a part): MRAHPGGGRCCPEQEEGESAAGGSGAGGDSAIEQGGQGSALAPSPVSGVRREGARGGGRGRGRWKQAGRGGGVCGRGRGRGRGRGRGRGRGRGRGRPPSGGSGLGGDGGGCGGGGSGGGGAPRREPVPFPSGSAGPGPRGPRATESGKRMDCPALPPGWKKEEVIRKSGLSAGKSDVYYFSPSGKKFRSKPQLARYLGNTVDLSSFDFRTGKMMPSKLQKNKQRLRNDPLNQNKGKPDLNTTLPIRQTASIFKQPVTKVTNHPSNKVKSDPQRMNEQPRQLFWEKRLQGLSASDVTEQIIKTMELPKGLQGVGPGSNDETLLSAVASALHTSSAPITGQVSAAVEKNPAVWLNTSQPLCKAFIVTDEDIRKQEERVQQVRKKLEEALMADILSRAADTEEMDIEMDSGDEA
TDP2 absorb: human TDP2 enzyme inhibitors, primary screen, biochemical, epi absorbance, recombinant enzyme; inhibition, % at 12.8 µM; actives 0.34% (n = 370,000); AID 720702, 2013; Tyrosyl-DNA phosphodiesterase 2 (Homo sapiens), O95551; T5PNP hydrolysis, p-nitrophenol absorbance 415 nm;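 active = inhibition above the mean of all tested compounds plus 3 SD, set per campaign, cut at about 25% in these data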
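Test system: Human TDP2 enzyme | Reagent: 5 mM T5PNP | Compound dosing: 12.8 µM single point, 1% DMSO | Incubation: Enzyme reaction with compound for 2 h at 37 °C | Technique: p-Nitrophenol epi absorbance | Read-out: % inhibition relative to enzyme-containing and enzyme-free wells | Benchmarks: High control without enzyme, low control DMSO plus TDP2 | Replicates: Singlicate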
IN multimer act: HIV-1 IN multimer formation enhancers, counter-screen for LEDGF/p75 integration inhibitor project, biochemical, TR-FRET; shares compounds with LEDGF integ inh; TR-FRET HIV-1 integrase multimerization; activation, % at 7.7 µM; actives 17% (n = 2,000); AID 1053131, 2014; in the data active = activation above about 8.9%
TRFRET interf: TR-FRET optical interference artefacts, confirmation, artefact control for LEDGF/p75-dependent integration inhibitor project, biochemical, HIV-1 IN multimerization; AID 1053135, 2014; 2,000 tested, under 10 active; inhibition, % at 7.7 µM; shares compounds with LEDGF integ inh; TR-FRET optical interference counterscreen;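 active = inhibition above the mean over all tested compounds plus 3 SD, which no compound reached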
LEDGF integ conf: inhibitors of HIV-1 IN-LEDGF/p75 DNA integration, confirmation, biochemical, TR-FRET; TR-FRET LEDGF/p75-dependent HIV-1 integration; inhibition, % at 3.7 µM; shares compounds with LEDGF integ inh; AID 1053136, 2014; actives 36% (n = 2,000); in the data active = inhibition above about 14%
Hits are given with their value; – = inactive; · = no result shown. Only some compounds are listed: those with a hit (about 1.6% of all), similar ones and a draw of the others.

SMILES	UHRF1 MBD2 ctr	LEDGF integ inh	MBD2 inh	TDP2 absorb	IN multimer act	TRFRET interf	LEDGF integ conf
CCOC(=O)[C@]12CCCC=C1N(Cc1ccccc1)C(=O)[C@H](CC(=O)N1CCCCCC1)C2	–	22.9	–	–	–	–	–
COc1ccc(CCN2CCCC(CN(C)C(=O)c3ccoc3)C2)cc1 (stereo not given)	–	–	–	–	·	·	·
Cc1nc(SCC(=O)N2CCCc3ccccc32)c2oc3ccccc3c2n1	–	–	–	–	·	·	·
O=C(Cn1nc(-c2ccc(Cl)cc2)ccc1=O)NCC1COCCO1 (stereo not given)	–	–	–	–	·	·	·
CNc1ccc(Br)cc(C(=O)/C=C/c2cccc(Cl)c2Cl)c1=O	–	15	–	–	–	–	21
Cn1c(=O)c(C(=O)c2ccc(S(C)(=O)=O)c(Cl)c2Cl)c(O)c2ccccc21	–	38	–	–	–	–	–
CC(CC(=O)N1CCc2ccccc21)n1cccn1 (stereo not given)	–	–	–	–	·	·	·
O=[N+]([O-])c1ccc(COc2cccnc2)cc1	–	–	–	–	·	·	·
COc1ccc(NC(=O)N[C@@H](CCSC)C(=O)O)cc1Cl	–	81	–	–	–	–	–
O=C(Nc1sc2c(c1-c1nc3ccccc3s1)CCNC2)C(F)F	–	–	–	–	·	·	·
O=C(O)c1ccc(NS(=O)(=O)c2ccc3c(c2)C2C=CCC2C(c2ccccc2F)N3)cc1 (stereo not given)	–	43.1	–	–	17.2	–	32.7
CCS(=O)(=O)C1=NN2C(=N)/C(=C\c3ccc(SCc4ccco4)o3)C(=O)N=C2S1	38.3	42.5	–	–	14.8	–	53.2
Cc1noc(/C=C/N(C)C)c1S(=O)(=O)N1CCCC(C(=O)NCc2cccs2)C1 (stereo not given)	–	17	–	–	–	–	–
Cc1cc(NC(=O)CSc2nc(C3CC3)nc3sc(C)c(C)c23)no1	–	17	–	–	16	–	–
COc1c(-c2ccc(O)c(O)c2)oc2cc(O)cc(O)c2c1=O	–	15.9	–	–	9.3	–	72.4
CC(=O)NCCn1c(SCC(=O)NCCc2ccc(S(N)(=O)=O)cc2)nc2ccccc2c1=O	–	–	–	–	·	·	·
CCn1c(SCc2nc3ccccc3[nH]2)nnc1-c1cccs1	–	–	–	–	·	·	·
O=C(O)CNC(=O)c1ccc(N2CCOCC2)cc1[N+](=O)[O-]	–	–	–	–	·	·	·
O=C(NNS(=O)(=O)c1ccccc1)c1ccncc1	–	–	–	–	·	·	·
CCN(C[C@H]1N[C@@](Cc2ccccc2)(C(=O)OC)[C@H]2C(=O)N(Cc3ccccc3)C(=O)[C@@H]12)S(=O)(=O)c1ccc(C(F)(F)F)cc1	–	25	–	–	–	–	–
Cc1cccc(NC(=O)CNC(=O)CSc2nnc(C(F)(F)F)n2C)c1C	–	–	–	–	·	·	·
O=C(O)CSCC(=O)Nc1ccc(S(=O)(=O)N2CCCCC2)cc1	–	–	–	–	·	·	·
O=C1OC(Nc2cc(Br)cc3cccnc23)c2ccccc21 (stereo not given)	–	53.5	–	79.2	–	–	73.8
COc1ccc(CCC(=O)OCC(=O)NCc2ccc3c(c2)OCO3)cc1	–	–	–	–	·	·	·
COc1cc(N(C(C)=O)c2ccc(O)c(C(=O)O)c2)c2ncccc2c1	–	15.9	–	–	–	–	26.3
SMILES	UHRF1 MBD2 ctr	LEDGF integ inh	MBD2 inh	TDP2 absorb	IN multimer act	TRFRET interf	LEDGF integ conf
Cc1c(Br)c([N+](=O)[O-])nn1CCCC(=O)N1CCN(c2ccccc2)CC1	–	–	–	–	·	·	·
CC1(C)Cc2c(sc(NC(=O)c3ccc(Br)o3)c2C#N)CO1	–	–	–	–	·	·	·
CNc1ccc(Br)cc(C(=O)/C=C/c2cccc(OC)c2OC)c1=O	–	16	–	–	–	–	27
COC(=O)[C@H]1[C@H](c2ccccc2)[C@H](C(=O)OC)O[C@H]1c1ccccc1	–	–	–	–	·	·	·
CC1(C)Cc2c(c(-c3ccco3)[nH]c(=O)c2C#N)CS1	–	18.1	–	–	–	–	23.3
NC(c1csc(Nc2ccc(C(F)(F)F)cn2)n1)C1CCCCC1 (stereo not given)	–	17.9	–	–	–	–	–
CSC1=NSC2=NC(=O)/C(=C\c3coc4ccccc4c3=O)C(=N)N12	–	–	–	–	·	·	·
Cn1cc(C(=O)N/N=C/C2=C(N3CCOCC3)C(=C/c3ccc([N+](=O)[O-])cc3)/CC2)ccc1=O	–	87.7	–	–	–	–	–
Cc1ccc(N2C(=O)/C(=C/c3ccco3)SC2=S)cc1	–	19	–	–	–	–	–
c1ccc(-c2cnc(SCCN3CCOCC3)n2CC2CCCO2)cc1 (stereo not given)	–	–	–	–	·	·	·
C=CCc1c(C)nc(-c2ccccc2)nc1N/N=C/c1ccccc1	–	53.2	–	–	–	–	24.7
O=C1C=CC(=O)c2c(O)c(N3CCN(CCO)CC3)c(Cl)c(O)c21	–	25.5	–	–	90.6	–	77.8
Cc1cc(C)c(-c2csc(NC(=O)C3=COCCO3)n2)cc1C	–	–	–	–	·	·	·
O=C1NC(c2ccc(Cl)cc2)=COc2ccccc21	–	–	–	–	·	·	·
O=C(/C=C/c1ccc(F)cc1)N1CCCN(C(=O)/C=C/c2ccc(F)cc2)CC1	–	25.2	–	–	–	–	–
COc1ccccc1/C=C/C(=O)OCC(=O)c1c(N)n(C)c(=O)n(C)c1=O	–	–	–	–	·	·	·
CCC1COC(c2cccn2Cc2ccc(Cl)cc2)=N1 (stereo not given)	–	14.3	–	–	–	–	–
Cc1nn(C(C)C(=O)Nc2sc3c(c2C#N)CCCC3)c(C)c1[N+](=O)[O-] (stereo not given)	–	–	–	–	·	·	·
O=c1c2c(-c3ccco3)csc2nc(SCc2cn3cccnc3n2)n1-c1ccccc1	31.9	26.7	–	–	–	–	22.3
O=[N+]([O-])c1ccc(Cl)c2c1C1C=CCC1C(c1ccccn1)N2 (stereo not given)	–	–	–	–	·	·	·

Bioassay records (PubChem)
